# TRPC4 agonist = activators of mouse TRPC4 channel; Q9QUQ5; HEK293 TRPC4beta/mu-opioid, Fluo4 calcium fluorescence; stronger effect = higher value; B-score at 10 µM; 0.49% of 310,000 active; AID 2237;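 active = B-score above 5 SD of library B-scores, and initial fluorescence ratio not above library mean plus 5 SD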;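 note: positive B-score marks a calcium rise read as TRPC4 activation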
# Target sequence (Q9QUQ5 whole entry, looked up): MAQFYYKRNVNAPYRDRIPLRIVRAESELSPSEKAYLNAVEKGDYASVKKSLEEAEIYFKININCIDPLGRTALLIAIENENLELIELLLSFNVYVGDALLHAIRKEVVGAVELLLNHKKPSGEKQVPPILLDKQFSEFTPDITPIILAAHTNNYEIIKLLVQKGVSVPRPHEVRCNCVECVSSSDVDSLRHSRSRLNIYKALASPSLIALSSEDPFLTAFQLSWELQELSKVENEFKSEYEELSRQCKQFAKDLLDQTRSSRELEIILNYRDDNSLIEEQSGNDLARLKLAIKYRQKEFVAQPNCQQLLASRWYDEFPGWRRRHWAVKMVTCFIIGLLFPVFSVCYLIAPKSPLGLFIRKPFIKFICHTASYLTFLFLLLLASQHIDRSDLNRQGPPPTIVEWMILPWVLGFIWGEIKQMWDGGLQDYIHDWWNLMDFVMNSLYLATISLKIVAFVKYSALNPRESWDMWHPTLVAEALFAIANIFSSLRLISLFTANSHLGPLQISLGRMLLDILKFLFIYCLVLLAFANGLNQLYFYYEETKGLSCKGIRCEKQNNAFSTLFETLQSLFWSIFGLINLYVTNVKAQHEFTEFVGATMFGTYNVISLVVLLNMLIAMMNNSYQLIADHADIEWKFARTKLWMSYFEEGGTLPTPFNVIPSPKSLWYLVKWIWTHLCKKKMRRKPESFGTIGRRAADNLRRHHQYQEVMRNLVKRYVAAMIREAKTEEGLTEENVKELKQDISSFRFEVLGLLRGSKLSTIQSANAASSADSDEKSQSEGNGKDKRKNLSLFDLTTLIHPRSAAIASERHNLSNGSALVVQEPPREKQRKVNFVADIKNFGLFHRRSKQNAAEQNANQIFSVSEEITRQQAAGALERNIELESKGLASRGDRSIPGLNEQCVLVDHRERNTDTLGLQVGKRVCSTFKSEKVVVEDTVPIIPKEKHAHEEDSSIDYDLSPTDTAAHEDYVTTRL
#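 System: HEK293 cells stably co-expressing mouse TRPC4beta and mu-opioid receptor; Schedule: Fluo4 dye loading 45 min at room temperature, 110 s recording; Detection: Fluo4 fluorescence, kinetic; Evaluation: B-scored integrated calcium fluorescence ratio; Controls: buffer (low) and maximal DAMGO (high).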
# TRPC6 inh = inhibitors of mouse TRPC6 channel; AID 2553; HEK293-TRPC6, membrane potential dye, ACh-evoked depolarization; stronger effect = lower value; B-score at 10 µM; 1.1% of 310,000 active;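 active = B-score under library mean minus 3 SD, initial fluorescence not abnormally high, positive integrated signal ratio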;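 note: B-score derived from integrated fluorescence ratio over the kinetic read; more negative B-score means stronger inhibition of depolarization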
# TRPC4 PAM = allosteric potentiators of mouse TRPC4 channel; HEK293 TRPC4beta/mu-opioid, DAMGO EC20, Fluo-4 Ca2+ flux; stronger effect = higher value; B-score at 10 µM; 0.42% of 310,000 active;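 active = B-score of calcium response area above 5 SD of library B-scores, with initial fluorescence ratio within 5 SD of library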
# TRPC4 inh = inhibitors of mouse TRPC4 channel | HEK293 TRPC4beta/mu-opioid, DAMGO-evoked Fluo4 calcium flux; stronger effect = lower value | B-score at 10 µM | AID 2247 | 0.39% of 300,000 active;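 active = B-score over 3 SD under the library average, no early fluorescence shift, positive overall ratio signal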
#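 Assay system: TRPC4beta/mu-opioid receptor HEK293 cell line; compound dosing: single concentration per test compound; detection: Fluo4 Ca2+ flux fluorescence; evaluation: per-well B score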
# TRPC6 activator = activates the mouse TRPC6 cation channel. Q61143. HEK293-TRPC6 membrane potential dye fluorescence; stronger effect = higher value. B-score at 10 µM. 0.13% of 310,000 active. AID 2550;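 active = B-score of the integrated fluorescence ratio above library mean plus 3 SD, and starting fluorescence ratio within library mean plus 5 SD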;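 note: higher score means more depolarization so channel activation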
# TRPC4 sel inh 2 = second selectivity test of TRPC6 inhibitors: effect on mouse TRPC4; 42% of 920 active; inhibition, % at 10 µM; shares compounds with TRPC6 inh; HEK293 TRPC4/MOR, membrane potential dye fluorescence; channel activated by saturating DAMGO dose;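 active = compounds whose fluorescence signal differed from control wells by over 3 SD, either direction, in both duplicate plates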
# TRPC4 spec = selectivity of TRPC6 inhibitors: effect on mouse TRPC4 | HEK293 TRPC4/mu-opioid, membrane potential fluorescence | AID 2777 | activity change, negative = inhibition, % at 10 µM | 61% of 920 active | shares compounds with TRPC6 inh;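 active = rise or fall in signal beyond 3 SD of buffer-only wells in both replicate plates, either sign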;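 note: integrated kinetic ratio of fluorescence range over baseline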
# HEK293 MPD ctr 2-1 = second check of TRPC6 inhibitor effects in parental HEK293 cells; signal change vs control, % at 10 µM; shares compounds with TRPC6 inh; 31% of 920 active; parental HEK293 membrane potential dye fluorescence; maximal acetylcholine challenge after compound addition;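 active = membrane potential signal moving either way by over 3 SD of the maximum-effect control, in both duplicate plates, meaning non-specific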
# HEK293 MPD ctr-1 = parental HEK293 nonspecific activity of TRPC6 inhibitors | parental HEK293 membrane potential dye fluorescence | membrane potential signal change, % at 10 µM | AID 2780 | 60% of 920 active | shares compounds with TRPC6 inh;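 active = membrane potential signal shifting up or down by more than 3 SD of buffer-only wells, on both duplicate plates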
# HEK293 MPD ctr-2 = parental HEK293 nonspecific activity of TRPC6 modulators; shares compounds with TRPC6 inh; membrane potential dye fluorescence; membrane potential signal change, % at 10 µM; 51% of 2,400 active;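 active = membrane potential signal moves up or down beyond 5 SD from buffer-only wells, on both duplicate plates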
# HEK293 MPD ctr 2-2 = second counter-screen for TRPC6 modulators: effect in parental HEK293 cells; shares compounds with TRPC6 inh; membrane potential dye fluorescence; after compound, maximal acetylcholine stimulation; inhibition, % at 10 µM; 14% of 2,400 active; AID 488926;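 active = membrane potential signal drops by more than 5 SD from the mean control signal, in both duplicate plates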
# TRPC4/MOR mod = tests whether TRPC6 modulators also affect mouse TRPC4 | AID 488927 | percent change from control (negative = decrease, positive = increase), % at 10 µM | shares compounds with TRPC6 inh | HEK293 TRPC4/mu-opioid, membrane potential fluorescence | 69% of 2,400 active;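 active = membrane potential signal moved up or down beyond 5 SD of buffer control wells, in both duplicate plates, actives on both sides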
# TRPC4 ctr inh 2 = mouse TRPC4 off-target activity of TRPC6 modulators, second screen; shares compounds with TRPC6 inh; HEK293 TRPC4/mu-opioid, membrane potential dye fluorescence; stimulated with maximal-effect DAMGO; inhibition, % at 10 µM; 55% of 2,400 active;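 active = drop in membrane potential signal beyond 5 SD of the control wells in both duplicate plates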;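 note: TRPC4 counter screen for TRPC6 hits run under conditions tuned for TRPC6 not TRPC4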
# TRPC6 inh conf = mouse TRPC6 inhibitor confirmation. 43% of 3,300 active. shares compounds with TRPC6 inh. HEK293-TRPC6, membrane potential dye, ACh-evoked depolarization. inhibition, % at 10 µM;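 active = fluorescence ratio falls more than 5 SD below the full-stimulation control mean, in both duplicate runs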;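 note: integrated fluorescence ratio of peak minus minimum over baseline after agonist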
# TRPC6 act conf = mouse TRPC6 activator confirmation; shares compounds with TRPC6 inh; HEK293-TRPC6 membrane potential dye fluorescence, FDSS; activation, % at 10 µM; 11% of 2,800 active; AID 488961;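 active = ratio signal rise beyond 5 SD above unstimulated control wells' mean, seen in both duplicate runs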
# Numbers stand for hits; – = inactive; · = no result given; + = active, no number. In the library only some 2.3% were active in any assay of this set; here they are far more common.
SMILES,TRPC4 agonist,TRPC6 inh,TRPC4 PAM,TRPC4 inh,TRPC6 activator,HEK293 MPD ctr-2,HEK293 MPD ctr 2-2,TRPC4/MOR mod,TRPC4 ctr inh 2,TRPC6 inh conf,TRPC6 act conf,others
CCCN1CCN(C(=O)C2CCN(c3nnc(C)c4c(C)n(-c5ccc(C)cc5)nc34)CC2)CC1,–,–,–,–,–,·,·,·,·,·,·,
COc1ccc(CCC(C)NC2C3CC4CC(C3)CC2C4)cc1 (stereo unspecified),–,-8.5,–,–,–,·,·,·,·,94%,·,TRPC4 sel inh 2=66%;TRPC4 spec=37%;HEK293 MPD ctr 2-1=-12%;HEK293 MPD ctr-1=21%
O=C(CN1CCN(C(c2ccccc2)c2ccccc2)CC1)NCc1ccccc1,–,-5.49,–,–,–,–,–,–,–,–,–,
Cc1ccc(SCCCCN2CCOCC2)cc1,–,–,–,–,–,·,·,·,·,·,·,
Cc1[nH]c2c(Cl)cccc2c(=O)c1CN1CCCCCC1,–,-5.87,–,–,–,-73.0%,–,-17.5%,–,–,–,
C/C(=N\N(c1ccccc1)c1ccccc1)c1ccc(O)cc1,–,–,–,–,–,·,·,·,·,·,·,
Cc1cc(-c2ccc(Cl)cc2Cl)c(C#N)c(=O)[nH]1,–,–,–,–,–,·,·,·,·,·,·,
c1ccc(-c2nc(NCCCn3ccnc3)c3ccccc3n2)cc1,–,-5.19,–,–,–,-220.5%,–,-49.5%,71.5%,61.0%,–,
Cc1cc(C)nc(/N=C(\N)Nc2ccc(SC(F)F)cc2)n1,43,-6.4,–,–,–,-132.0%,–,-23.0%,48.0%,–,–,
CCOc1ccc(CSC(=N)N)cc1,–,–,–,–,–,·,·,·,·,·,·,
Cc1cc(N2CCN(C)CC2)nc2ccc(NC(=O)CCC(=O)N3CCN(c4ccc([N+](=O)[O-])cc4)CC3)cc12,–,–,–,–,12,237%,–,44%,–,–,84%,
COc1ccccc1-c1cc(C(=O)N/N=C\c2cn(C)nc2C)c2ccccc2n1,–,-5.91,–,–,–,–,–,–,–,44.0%,·,
COCCN(C(=O)Cn1nnc2ccccc21)C(C(=O)NC1CCCCC1)c1ccc(OC)cc1OC (stereo unspecified),–,–,–,–,38,818%,173%,163%,–,·,354%,
CCCCN1C(=O)/C(=C/C=C2\Oc3ccccc3N2CC)SC1=S,–,–,–,–,35,338%,–,99%,–,–,–,
COc1ccc(NC(=O)c2cccc(NC3=NC4CS(=O)(=O)CC4S3)c2)cc1Cl (stereo unspecified),–,–,–,–,–,·,·,·,·,·,·,
COc1ccc(/C=C/c2cc(C(F)(F)F)[nH]c(=O)n2)cc1OC,–,-5.9,–,–,–,-180%,–,-34%,–,–,–,
CN1CCc2c(sc(NC(=O)c3ccc(S(=O)(=O)N4CCOCC4)cc3)c2C(N)=O)C1,–,-7.59,–,–,–,-258.0%,–,-51.0%,35.0%,–,–,
Cc1onc(-c2ccccc2)c1C(=O)N1CCN(c2ccc([N+](=O)[O-])cc2)CC1,–,–,–,–,–,·,·,·,·,·,·,
COc1cc2c(cc1OC)C(c1ccc(-c3ccccc3Cl)o1)=NCC2,–,-6.2,–,–,–,-190%,–,-48%,52%,40%,–,
CCN(C(=O)CSc1ncnc2sc(C)c(C)c12)C1CCS(=O)(=O)C1 (stereo unspecified),–,–,–,–,–,·,·,·,·,·,·,
CC(=O)C1C(=O)c2c(cccc2[N+](=O)[O-])C1=Nc1ccc(S(N)(=O)=O)cc1 (stereo unspecified),–,-9.7,–,–,–,-250%,–,-51%,52%,–,–,
Oc1c(C2=NCCNC(C(F)(F)F)=C2)ccc2ccccc12,–,-5.03,–,–,–,-96.0%,–,-21.5%,47.0%,–,–,
CCCCn1c(NCc2ccc3c(c2)OCO3)nc2ccccc21,–,-5.25,–,–,–,–,–,–,88.5%,40.0%,–,
Cc1cccc(NC(=S)N(CCCN(C)C)Cc2cc3cc4c(cc3[nH]c2=O)OCO4)c1,–,–,–,–,–,·,·,·,·,·,·,
C=CCN1C(=O)c2ccc(C(=O)N(CCOC)c3c(N)n(CCCC)c(=O)[nH]c3=O)cc2C1=O,–,–,–,–,–,·,·,·,·,·,·,
SMILES,TRPC4 agonist,TRPC6 inh,TRPC4 PAM,TRPC4 inh,TRPC6 activator,HEK293 MPD ctr-2,HEK293 MPD ctr 2-2,TRPC4/MOR mod,TRPC4 ctr inh 2,TRPC6 inh conf,TRPC6 act conf,others
CCN(CC)S(=O)(=O)c1ccc(NC(=O)CNC2CCCCC2)cc1,–,-5.3,–,–,–,–,–,–,58%,46%,–,
CCOc1ccc(N(C(C)C(=O)Nc2ccc(OC)cc2)S(C)(=O)=O)cc1 (stereo unspecified),–,-6.4,–,–,–,–,–,–,–,–,–,
CC(C)NCc1cc(Br)ccc1OCc1ccccc1,–,-7.2,–,–,12,403%,–,96%,83%,81%,116%,
COc1cc2c(cc1OC)C(c1ccc(Cl)cc1)=NCC2,–,-6.2,–,–,–,-275%,–,-40%,52%,44%,–,
Cc1ccc(C)c(NC(=O)CSc2nnc(C3CCCCC3)o2)c1,–,–,–,–,–,·,·,·,·,·,·,
CC1CN(C(=O)c2ccc(-c3ccccc3Cl)o2)CC(C)O1 (stereo unspecified),–,–,–,–,–,·,·,·,·,·,·,
Cc1ccccc1-n1c([C@@H]2C[C@H]2c2ccccc2)n[nH]c1=S,–,–,–,–,–,·,·,·,·,·,·,
COc1cc(/C=C/C(=O)c2ccc3c(c2)OCCO3)cc(Br)c1OCC(=O)N(C)C,–,–,–,–,12.9,126.0%,–,27.0%,–,–,51.0%,
CCOC(=O)N1CCC(Nc2ccc3nnc(-c4ccccc4)n3n2)CC1,–,-5.5,–,–,–,–,–,–,–,68%,·,
Cc1ccc(-c2ccc(OC(=O)c3ccc(=O)[nH]c3)c(C)c2)cc1,–,-5.1,–,–,–,–,–,–,–,–,–,
Cn1nnnc1SCC(=O)Nc1cc(S(=O)(=O)N2CCCC2)ccc1Cl,–,–,–,–,–,·,·,·,·,·,·,
COc1ccc2[nH]c(C(=O)N3CCC(n4nccc4NC(=O)C4CC4)CC3)c(C)c2c1,–,–,–,–,–,·,·,·,·,·,·,

# Screens: PubChem, Johns Hopkins Ion Channel Center
